Laboratory results reported in ChEMBL document CHEMBL3400032 (Bioorg Med Chem, 2015).
Active and inactive are the calls of the source. The rule behind the calls is not given here.

Legend:
[1] = Drug metabolism in rat serum assessed as compound remaining at 1 uM after 30 mins by HPLC/MS/MS analysis relative to control; format: ADME, cell-free; conditions: read-out: Stability
How it was run: (§1)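 Test compound at 1 µM final, incubated 30 min at 37 °C in serum, or in S9 mix (50 mM potassium phosphate pH 7.4, 3 mM NADPH, 1 mg protein/mL pooled male SD rat or human liver S9). Preincubated 5 min at 37 °C, compound added in acetonitrile–water (1:1), stopped with ice-cold acetonitrile, centrifuged, filtered, parent and carboxylate hydrolysate quantified by HPLC-MS/MS.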

[2] = system: Rattus norvegicus; experiment: AUC in rat assessed as 2-(3-aminopiperidin-1-yl)-3-(2-chloro-5-fluorobenzyl)-5-methyl-4-oxo-4,5-dihydro-3H-imidazo[4,5-c]quinoline-8-carboxylic acid level at 10 mg/kg, po; format: ADME, organism-based, Plasma; parameters: dose 10 mg/kg, route oral; conditions: in vivo
[3] = Drug metabolism in human serum assessed as compound remaining at 1 uM after 30 mins by HPLC/MS/MS analysis relative to control; format: ADME, cell-free; conditions: read-out: Stability; how it was run: as §1
[4] = Solubility of the compound at pH 2.5; format: physicochemical; conditions: buffer
[5] = system: Rattus norvegicus; experiment: Oral bioavailability in rat assessed as 2-(3-aminopiperidin-1-yl)-3-(2-chloro-5-fluorobenzyl)-5-methyl-4-oxo-4,5-dihydro-3H-imidazo[4,5-c]quinoline-8-carboxylic acid level at 10 mg/kg; format: ADME, organism-based; conditions: in vivo
[6] = Solubility of the compound at pH 5.5; format: physicochemical; conditions: buffer
[7] = Drug metabolism in Sprague-Dawley rat liver S9 fraction assessed as compound remaining at 1 uM after 30 mins by HPLC/MS/MS analysis relative to control; format: ADME, subcellular; conditions: read-out: Stability; how it was run: as §1
[8] = Permeability of the compound at pH 5 by PAMPA; format: ADME; conditions: read-out: permeability
[9] = system: Rattus norvegicus; experiment: Cmax in rat assessed as 2-(3-aminopiperidin-1-yl)-3-(2-chloro-5-fluorobenzyl)-5-methyl-4-oxo-4,5-dihydro-3H-imidazo[4,5-c]quinoline-8-carboxylic acid level at 10 mg/kg, po; format: ADME, organism-based; parameters: dose 10 mg/kg, route oral; conditions: in vivo
[10] = Solubility of the compound at pH 7.4; format: physicochemical; conditions: buffer
[11] = Drug metabolism in human liver S9 fraction assessed as compound remaining at 1 uM after 30 mins by HPLC/MS/MS analysis relative to control; format: ADME, subcellular; conditions: read-out: Stability; how it was run: as §1
[12] = molecular target: Dipeptidyl peptidase 4 (Homo sapiens, UniProt P27487); experiment: Inhibition of human DPP4
Chain of Dipeptidyl peptidase 4 (P27487 whole entry): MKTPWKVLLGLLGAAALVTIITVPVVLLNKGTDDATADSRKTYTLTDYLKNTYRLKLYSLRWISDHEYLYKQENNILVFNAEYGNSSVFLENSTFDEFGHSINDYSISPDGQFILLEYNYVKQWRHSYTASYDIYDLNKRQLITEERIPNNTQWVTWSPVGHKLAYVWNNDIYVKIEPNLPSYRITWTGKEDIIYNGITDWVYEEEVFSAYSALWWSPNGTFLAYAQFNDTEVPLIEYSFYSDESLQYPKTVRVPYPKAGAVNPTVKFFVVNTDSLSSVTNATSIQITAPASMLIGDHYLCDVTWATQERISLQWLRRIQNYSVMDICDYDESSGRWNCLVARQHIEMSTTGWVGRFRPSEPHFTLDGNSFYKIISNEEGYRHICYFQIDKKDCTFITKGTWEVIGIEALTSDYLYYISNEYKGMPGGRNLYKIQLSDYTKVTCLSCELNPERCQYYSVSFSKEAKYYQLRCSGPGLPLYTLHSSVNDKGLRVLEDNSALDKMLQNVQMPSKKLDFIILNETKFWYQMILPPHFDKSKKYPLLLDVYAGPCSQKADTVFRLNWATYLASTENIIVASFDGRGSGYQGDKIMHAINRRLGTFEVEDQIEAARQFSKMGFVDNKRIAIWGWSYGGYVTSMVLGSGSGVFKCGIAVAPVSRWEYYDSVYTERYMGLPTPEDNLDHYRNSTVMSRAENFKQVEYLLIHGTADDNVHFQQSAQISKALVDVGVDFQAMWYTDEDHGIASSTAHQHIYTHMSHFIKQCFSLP

[13] = Permeability of the compound at pH 7.4 by PAMPA; format: ADME; conditions: read-out: permeability
[14] = system: Rattus norvegicus; experiment: Tmax in rat assessed as 2-(3-aminopiperidin-1-yl)-3-(2-chloro-5-fluorobenzyl)-5-methyl-4-oxo-4,5-dihydro-3H-imidazo[4,5-c]quinoline-8-carboxylic acid level at 10 mg/kg, po; format: ADME, organism-based; parameters: dose 10 mg/kg, route oral; conditions: in vivo
[15] = system: Rattus norvegicus; experiment: AUC in rat assessed as 2-(3-aminopiperidin-1-yl)-3-(2-chloro-5-fluorobenzyl)-5-methyl-4-oxo-4,5-dihydro-3H-imidazo[4,5-c]quinoline-7-carboxylic acid level at 10 mg/kg, po; format: ADME, organism-based, Plasma; parameters: dose 10 mg/kg, route oral; conditions: in vivo
[16] = system: Rattus norvegicus; experiment: Oral bioavailability in rat assessed as 2-(3-aminopiperidin-1-yl)-3-(2-chloro-5-fluorobenzyl)-5-methyl-4-oxo-4,5-dihydro-3H-imidazo[4,5-c]quinoline-7-carboxylic acid level at 10 mg/kg; format: ADME, organism-based; conditions: in vivo
[17] = system: Rattus norvegicus; experiment: Reduction of blood glucose level in po dosed Zucker fatty rat model by OGTT analysis; format: functional, organism-based
[18] = system: Rattus norvegicus; experiment: Oral bioavailability in rat assessed as 2-(3-aminopiperidin-1-yl)-3-(2-chlorobenzyl)-5-methyl-4-oxo-4,5-dihydro-3H-imidazo[4,5-c]quinoline-8-carboxylic acid level at 20 mg/kg; format: ADME, organism-based; conditions: in vivo
[19] = system: Rattus norvegicus; experiment: Reduction of blood glucose level in Zucker fatty rat model at 1 mg/kg, po by OGTT analysis; format: functional, organism-based; parameters: dose 1 mg/kg
[20] = Drug metabolism in Sprague-Dawley rat liver S9 fraction assessed as 2-(3-aminopiperidin-1-yl)-3-(2-chlorobenzyl)-5-methyl-4-oxo-4,5-dihydro-3H-imidazo[4,5-c]quinoline-8-carboxylic acid formation at 1 uM after 30 mins by HPLC/MS/MS analysis relative to control; format: ADME, subcellular; conditions: s9, 0.5 h; how it was run: as §1
[21] = system: Rattus norvegicus; experiment: AUC in rat assessed as 2-(3-aminopiperidin-1-yl)-3-(2-chlorobenzyl)-5-methyl-4-oxo-4,5-dihydro-3H-imidazo[4,5-c]quinoline-8-carboxylic acid level at 20 mg/kg, po; format: ADME, organism-based, Plasma; parameters: dose 20 mg/kg, route oral; conditions: in vivo
[22] = system: Rattus norvegicus; experiment: In vivo inhibition of DPP4 in Sprague-Dawley rat at 3 mg/kg, po after 10 hrs; format: functional
How it was run: (§2)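 Male SD rats, 11 weeks, fasted 24 h before predose sampling and throughout; single oral gavage 3 mg/kg. Blood taken −0.5, 1, 2, 4, 6, 10, 24 h. Plasma DPP-4 activity: Gly-Pro-MCA substrate, HEPES/NaCl/MgCl2 buffer pH 7.8, stopped with 5% acetic acid after 20 min, AMC fluorescence 360/460 nm against AMC standard curve; duplicates, background-subtracted, mU/mL plasma.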

[23] = system: Rattus norvegicus; experiment: In vivo inhibition of DPP4 in Sprague-Dawley rat at 3 mg/kg, po after 1 hr; format: functional; how it was run: as §2
[24] = system: Rattus norvegicus; experiment: Tmax in rat assessed as 2-(3-aminopiperidin-1-yl)-3-(2-chlorobenzyl)-5-methyl-4-oxo-4,5-dihydro-3H-imidazo[4,5-c]quinoline-8-carboxylic acid level at 20 mg/kg, po; format: ADME, organism-based; parameters: dose 20 mg/kg, route oral; conditions: in vivo
[25] = system: Serum; experiment: Drug metabolism in rat serum assessed as 2-(3-aminopiperidin-1-yl)-3-(2-chlorobenzyl)-5-methyl-4-oxo-4,5-dihydro-3H-imidazo[4,5-c]quinoline-8-carboxylic acid formation at 1 uM after 30 mins by HPLC/MS/MS analysis relative to control; format: ADME, cell-free; conditions: 0.5 h; how it was run: as §1
[26] = system: Plasma; experiment: Plasma concentration in rat at 20 mg/kg, po; format: ADME, organism-based; parameters: dose 20 mg/kg, route oral; conditions: in vivo
How it was run: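 Rats dosed orally with prodrug; plasma levels of prodrug and carboxylate active metabolite measured over time, limit of quantification 1.0 ng/mL.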

[27] = system: Rattus norvegicus; experiment: Cmax in rat assessed as 2-(3-aminopiperidin-1-yl)-3-(2-chlorobenzyl)-5-methyl-4-oxo-4,5-dihydro-3H-imidazo[4,5-c]quinoline-8-carboxylic acid level at 20 mg/kg, po; format: ADME, organism-based; parameters: dose 20 mg/kg, route oral; conditions: in vivo
[28] = system: Serum; experiment: Drug metabolism in human serum assessed as 2-(3-aminopiperidin-1-yl)-3-(2-chlorobenzyl)-5-methyl-4-oxo-4,5-dihydro-3H-imidazo[4,5-c]quinoline-8-carboxylic acid formation at 1 uM after 30 mins by HPLC/MS/MS analysis relative to control; format: ADME, cell-free; conditions: 0.5 h; how it was run: as §1
[29] = Drug metabolism in human liver S9 fraction assessed as 2-(3-aminopiperidin-1-yl)-3-(2-chlorobenzyl)-5-methyl-4-oxo-4,5-dihydro-3H-imidazo[4,5-c]quinoline-8-carboxylic acid formation at 1 uM after 30 mins by HPLC/MS/MS analysis relative to control; format: ADME, subcellular; conditions: s9, 0.5 h; how it was run: as §1
[30] = system: Rattus norvegicus; experiment: Tmax in rat assessed as 2-(3-aminopiperidin-1-yl)-3-(2-chlorobenzyl)-5-methyl-4-oxo-4,5-dihydro-3H-imidazo[4,5-c]quinoline-7-carboxylic acid level at 20 mg/kg, po; format: ADME, organism-based; parameters: dose 20 mg/kg, route oral; conditions: in vivo
[31] = system: Rattus norvegicus; experiment: AUC in rat assessed as 2-(3-aminopiperidin-1-yl)-3-(2-chlorobenzyl)-5-methyl-4-oxo-4,5-dihydro-3H-imidazo[4,5-c]quinoline-7-carboxylic acid level at 20 mg/kg, po; format: ADME, organism-based, Plasma; parameters: dose 20 mg/kg, route oral; conditions: in vivo
[32] = Drug metabolism in Sprague-Dawley rat liver S9 fraction assessed as 2-(3-aminopiperidin-1-yl)-3-(2-chlorobenzyl)-5-methyl-4-oxo-4,5-dihydro-3H-imidazo[4,5-c]quinoline-7-carboxylic acid formation at 1 uM after 30 mins by HPLC/MS/MS analysis relative to control; format: ADME, subcellular; conditions: s9, 0.5 h; how it was run: as §1
[33] = system: Rattus norvegicus; experiment: Oral bioavailability in rat assessed as 2-(3-aminopiperidin-1-yl)-3-(2-chlorobenzyl)-5-methyl-4-oxo-4,5-dihydro-3H-imidazo[4,5-c]quinoline-7-carboxylic acid level at 20 mg/kg; format: ADME, organism-based; conditions: in vivo
[34] = Drug metabolism in human liver S9 fraction assessed as metabolite 3 formation at 1 uM after 30 mins by HPLC/MS/MS analysis relative to control; format: ADME, subcellular; conditions: s9, 0.5 h; how it was run: as §1
[35] = system: Serum; experiment: Drug metabolism in human serum assessed as 2-(3-aminopiperidin-1-yl)-3-(2-chlorobenzyl)-5-methyl-4-oxo-4,5-dihydro-3H-imidazo[4,5-c]quinoline-7-carboxylic acid formation at 1 uM after 30 mins by HPLC/MS/MS analysis relative to control; format: ADME, cell-free; conditions: 0.5 h; how it was run: as §1
[36] = system: Rattus norvegicus; experiment: Cmax in rat assessed as 2-(3-aminopiperidin-1-yl)-3-(2-chlorobenzyl)-5-methyl-4-oxo-4,5-dihydro-3H-imidazo[4,5-c]quinoline-7-carboxylic acid level at 20 mg/kg, po; format: ADME, organism-based; parameters: dose 20 mg/kg, route oral; conditions: in vivo
[37] = system: Serum; experiment: Drug metabolism in rat serum assessed as 2-(3-aminopiperidin-1-yl)-3-(2-chlorobenzyl)-5-methyl-4-oxo-4,5-dihydro-3H-imidazo[4,5-c]quinoline-7-carboxylic acid formation at 1 uM after 30 mins by HPLC/MS/MS analysis relative to control; format: ADME, cell-free; conditions: 0.5 h; how it was run: as §1

| SMILES | remaining at 0.5 h, 1 µM [1] | remaining at 0.5 h, 1 µM [3] | solubility [4] | solubility [6] | remaining at 0.5 h, 1 µM [7] | Papp [8] | solubility [10] | remaining at 0.5 h, 1 µM [11] | Papp [13] | also measured |
| --- | --- | --- | --- | --- | --- | --- | --- | --- | --- | --- |
| Cc1oc(=O)oc1COC(=O)c1ccc2c(c1)c1nc(N3CCC[C@@H](N)C3)n(Cc3cc(F)ccc3Cl)c1c(=O)n2C.Cl | < 0.5% | < 0.5% | 25 µg/mL | 2 µg/mL | 1% | 11 ×10⁻⁶ cm/s | < 1 µg/mL | 3.5% | 8.4 ×10⁻⁶ cm/s | AUC [2]: 72.7 ng·h/mL; F [5]: 11.7%; Cmax [9]: 14.8 ng/mL; IC50 [12]: 4.7 nM; Tmax [14]: 2 h |
| Cc1oc(=O)oc1COC(=O)c1ccc2c3nc(N4CCC[C@@H](N)C4)n(Cc4cc(F)ccc4Cl)c3c(=O)n(C)c2c1.Cl | < 0.5% | < 0.5% | 47 µg/mL | 1 µg/mL | 3.6% | 15.8 ×10⁻⁶ cm/s | < 1 µg/mL | 13% | 15.9 ×10⁻⁶ cm/s | AUC [15]: 43.9 ng·h/mL; F [16]: 4.8% |
| Cc1oc(=O)oc1COC(=O)c1ccc2c(c1)c1nc(N3CCC[C@@H](N)C3)n(Cc3ccccc3Cl)c1c(=O)n2C.Cl | < 0.5% | < 0.5% | 210 µg/mL | 3 µg/mL | < 0.5% | 10.3 ×10⁻⁶ cm/s | < 1 µg/mL | 7.8% | 12.1 ×10⁻⁶ cm/s | Activity [17]: Dose-dependent effect; F [18]: 35%; Activity [19]: Active; Drug metabolism [20]: metabolite_detected; AUC [21]: 728 ng·h/mL; inhibition in vivo at 3 mg/kg [22]: 64%; inhibition in vivo at 3 mg/kg [23]: 87%; Tmax [24]: 2 h; Drug metabolism [25]: metabolite_detected; Cp [26]: < 1 ng/mL; Cmax [27]: 94.1 ng/mL; Drug metabolism [28]: metabolite_detected; Drug metabolism [29]: metabolite_detected |
| Cc1oc(=O)oc1COC(=O)c1ccc2c3nc(N4CCC[C@@H](N)C4)n(Cc4ccccc4Cl)c3c(=O)n(C)c2c1.Cl | < 0.5% | < 0.5% | 54 µg/mL | 2 µg/mL | 1% | 12.5 ×10⁻⁶ cm/s | 2 µg/mL | 17% | 14.2 ×10⁻⁶ cm/s | Tmax [30]: 0.25 h; AUC [31]: 61.9 ng·h/mL; Drug metabolism [32]: metabolite_detected; F [33]: 4%; Drug metabolism [34]: metabolite_detected; Drug metabolism [35]: metabolite_detected; Cmax [36]: 81.7 ng/mL; Drug metabolism [37]: metabolite_detected |
